ARFGAP1 inh: inhibits rat ARF GTPase activating protein 1; Q62848; Arfgap1-stimulated ARF1 GTP hydrolysis, GDP FP detection; inhibition, % at 16.5 µM; hit rate 0.26% among 360,000;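 active = inhibition above a per-plate limit, mean inhibition of low control wells plus 3 SD, cut at about 25% in these data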;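 also: 0% = DMSO wells with enzyme and 100% = wells lacking Arfgap1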
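Material: rat Arfgap1 catalytic domain, aa 1-136; also added: human ARF1(Δ1-17)-GTP substrate; compound dosing: one concentration, 16.5 µM, DMSO 1.26%; incubation: GTP hydrolysis reaction 2 h at 25 °C; measured by: Tracer-displacement fluorescence polarization with EDTA stop, 620/688 nm; evaluation: % inhibition from polarization; repeats: one replicate per compound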
DDE Tn6 FP inh: DD(E)-Tn6 binding inhibition, primary FP screen. P02675. Fibrin DD(E) TRITC-Tn6 fluorescence polarization displacement. inhibition, % at 8.3 µM. hit rate 0.21% among 370,000. AID 720509;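 active = inhibition above a per-campaign cutoff: mean of compounds within control limits plus 3 SD, cut at about 15% in these data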;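 also: 0% = median of all compound wells on the plate and 100% = blocking peptide control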
Tn7 DDE FP: DD(E)-Tn7 binding inhibition, primary FP screen | P02675 | FP displacement of FITC-Tn7 peptide from fibrin DD(E); 0% = median of compound wells per plate | inhibition, % at 8.3 µM | hit rate 0.13% among 370,000 | AID 720508;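 active = inhibition above the mean of compounds falling within the control limits plus 3 SD of them, cut at about 14% in these data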;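 also: 0% = plate median of compound wells and 100% = 10 µM Aha-Tn7 peptide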
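Assay system: Fibrin-DD(E) protein isolated from polymerized human fibrin clots; read-out basis: percent inhibition; medium: Tris/NaCl/CaCl2 buffer, pH 7.8; signal: FP measurement; incubation: 10 min plus 3 h, room temperature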
ASAP1 GAP inh: ASAP1 ArfGAP inhibition | hit rate 0.19% among 360,000 | inhibition, % at 16.5 µM | Q9ULH1 | ASAP1-stimulated ARF1 GTP hydrolysis, GDP FP detection; in the data active = inhibition above about 25%;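 also: 0% = vehicle with enzyme and substrate and 100% = no enzyme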
Target sequence (Q9ULH1 325-724 limits assumed): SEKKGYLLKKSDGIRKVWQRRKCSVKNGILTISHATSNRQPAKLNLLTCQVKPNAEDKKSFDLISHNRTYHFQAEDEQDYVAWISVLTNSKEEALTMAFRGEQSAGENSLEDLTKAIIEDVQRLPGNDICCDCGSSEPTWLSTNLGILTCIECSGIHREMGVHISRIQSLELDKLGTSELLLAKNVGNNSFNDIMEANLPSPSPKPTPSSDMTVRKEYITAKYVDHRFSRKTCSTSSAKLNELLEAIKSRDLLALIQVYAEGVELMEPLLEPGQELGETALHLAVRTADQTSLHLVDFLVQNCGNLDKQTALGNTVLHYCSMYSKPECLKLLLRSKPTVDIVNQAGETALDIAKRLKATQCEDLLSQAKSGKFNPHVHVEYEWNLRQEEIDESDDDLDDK
ASAP1 GAP conf: confirmation of human ASAP1 inhibitors | shares compounds with ASAP1 GAP inh | ASAP1-stimulated Arf1 GTPase, GDP fluorescence polarization | inhibition, % at 16.5 µM | hit rate 37% among 620 | AID 624431;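 active = mean inhibition over triplicates exceeds the hit threshold derived for the earlier primary screening run, cut at about 25% in these data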
The depositor's hits bear a star; · = no result shown. A selection: hits, their analogues and other compounds. The true share with any hit is near 0.74%.

SMILES	ARFGAP1 inh	DDE Tn6 FP inh	Tn7 DDE FP	ASAP1 GAP inh	ASAP1 GAP conf
CCCS(=O)(=O)c1c(S(=O)(=O)CCC)c2cnccn2c1C(=O)c1ccc(Cl)cc1	-5	-4	-4	27*	7
CC(C)N(C(=O)Nc1ccc2nsnc2c1)C(C)C	20	-7	-5	41*	7
Cc1ccc(C2=NC(=O)/C(=C/c3cc(O)c(O)c(Br)c3)S2)cc1	-10	10	1	30*	69*
CN(CC(=O)Nc1ccccc1Cl)C(=O)COC(=O)c1ccc(=O)n(Cc2ccccc2)n1	-2	3	3	-16	·
O=C(C(=O)N1CCN(C(=O)c2cccs2)CC1)c1cccc(C(F)(F)F)c1	9	1	2	9	·
O=C(CNC(=O)c1ccccc1O)N/N=C/c1cc(Br)ccc1OC(=O)/C=C/c1ccco1	21	2	-3	26*	19
CCOC(=O)C(C(=O)Nc1cccc(C)n1)C1CCCCC1 (centres undefined)	16	5	-3	26*	8
CCO[C@H]1OC(C(=O)Nc2ccccc2)=C[C@@H](c2csc3ccccc23)[C@@H]1CCCO	16	-7	-4	25*	19
Cc1ccc(NC(=O)COc2ccc(CCO)cc2-n2nc3ccccc3n2)cc1C	5	-4	-3	26*	-1
COc1ccc(Cl)cc1S(=O)(=O)NCc1cccnc1	11	-3	0	26*	8
Cc1ccc(NC2=C(N3CCOCC3)C(=O)c3ccccc3C2=O)cc1	24	-2	3	36*	1
COc1ccc(-c2cc(NC(=O)Cc3c(C)[nH]c4ccccc34)ccc2Nc2cccnc2)cc1F	-1	3	0	16	·
C[C@@H](C(=O)O)[C@H]1C[C@]1(C)[C@H](NC(=O)OCc1ccccc1)c1ccccc1	-3	2	-1	26*	0
COc1cccc(CNc2ncnc3cc(Cl)ccc23)c1	1	6	2	12	·
CC1CC(C)CN(C(=O)c2cccc(N3C(=O)c4ccccc4C3=O)c2)C1 (centres undefined)	-6	-4	-6	25*	8
O=C1NC(Cc2c[nH]c3ccccc23)C(=O)N1Cc1ccc(CN2C(=O)NC(Cc3c[nH]c4ccccc34)C2=O)cc1 (centres undefined)	8	-7	-9	29*	13
Cc1ccc(OCc2ccc(C(=O)Nc3cc(C)on3)o2)c([N+](=O)[O-])c1	7	-9	-1	1	·
CCCCC(=O)N1CCC(NS(=O)(=O)c2ccc3c(c2)CCN3C(C)=O)CC1	·	-7	0	·	·
Cc1cc(O)c(-c2cc(C(=O)Nc3ccc(S(=O)(=O)N4CCOCC4)cc3)[nH]n2)cc1C	9	-10	3	2	·
Cc1cccc(C)c1OCc1cccc(C2Nc3ccccc3C(=O)N2Cc2ccco2)c1 (centres undefined)	·	2	8	·	·
C[C@H]1[C@H](c2ccccc2)Oc2cccc(NCCc3ccccc3)c2S(=O)(=O)N1Cc1cccc(Cl)c1	1	-4	0	13	·
COC(=O)[C@H](C)[C@@H]1C[C@@]1(C)[C@@H](NC(=O)OCc1ccccc1)c1ccccc1	-2	4	-1	-1	·
O=C(CSc1ncnc2scc(-c3ccccc3)c12)N1CCN(Cc2ccc3c(c2)OCO3)CC1	11	-10	5	31*	46*
Cc1onc(-c2ccc3c(c2)OCO3)c1-c1ccc2[nH]ccc2c1	0	0	-1	11	·
NS(=O)(=O)c1ccc(NC(=O)c2ccc(-c3ccccc3)cc2)cc1	14	2	-7	10	·
SMILES	ARFGAP1 inh	DDE Tn6 FP inh	Tn7 DDE FP	ASAP1 GAP inh	ASAP1 GAP conf
Cc1ccccc1N1CCN(C(=O)CN2C(=O)c3ccccc3C2=O)CC1	-8	2	-5	26*	0
O=c1cc(-c2ccc(O)c(O)c2)oc2c1ccc1ccccc12	10	-22	-1	25*	12
COc1ccc(/C=C2\C(=O)NC(=S)N2C(=O)c2ccc(F)cc2)cc1	-11	5	-9	25*	7
CN(C)Cc1c(C(C)(C)O)[nH]c2cc(C(F)(F)F)ccc12	-1	-1	3	-6	·
C[C@H](CO)N1C[C@H](C)[C@@H](CN(C)C(=O)Nc2cccc(C(F)(F)F)c2)OCc2cn(nn2)CCCC1=O	-6	2	10	-12	·
COc1ccc(NC(=O)N(C)C[C@@H]2OCc3cnnn3CCCC(=O)N([C@@H](C)CO)C[C@@H]2C)cc1	-4	0	-4	0	·
CCCCCCCCn1c2c(c(=N)c3ccccc31)CCC2	0	4	7	-17	·
